# Reference: ChEMBL document CHEMBL1124865, “Synthesis and biological evaluation of a series of parenteral 3'-quaternary ammonium cephalosporins” (J Med Chem, 1990)
# What was measured:
# [1] = tested on: Enterobacter cloacae; assay: Antibacterial activity against Enterobacter cloacae 265A; format: functional; conditions: Enterobacter cloacae; read-out: MIC
# [2] = tested on: Escherichia coli; assay: Antibacterial activity against Escherichia coli EC14; format: functional; conditions: Escherichia coli; read-out: MIC
# [3] = tested on: Streptococcus pyogenes; assay: Antibacterial activity against Streptococcus pyogenes; format: functional; conditions: Streptococcus pyogenes; read-out: MIC
# [4] = tested on: Klebsiella pneumoniae; assay: Antibacterial activity against Klebsiella pneumoniae X26; format: functional; conditions: Klebsiella pneumoniae; read-out: MIC
# [5] = tested on: Pseudomonas aeruginosa; assay: Antibacterial activity against Pseudomonas aeruginosa X528; format: functional; conditions: Pseudomonas aeruginosa; read-out: MIC
# [6] = tested on: Streptococcus pneumoniae; assay: Antibacterial activity against Streptococcus pneumoniae; format: functional; conditions: Streptococcus pneumoniae; read-out: MIC
# [7] = tested on: Escherichia coli; assay: Antibacterial activity against Escherichia coli TEM; format: functional; conditions: Escherichia coli; read-out: MIC
# [8] = tested on: Pseudomonas aeruginosa; assay: Antibacterial activity against Pseudomonas aeruginosa PS18; format: functional; conditions: Pseudomonas aeruginosa; read-out: MIC
# [9] = tested on: Staphylococcus aureus; assay: Antibacterial activity against penicillin G resistance Staphylococcus aureus; format: functional; conditions: Staphylococcus aureus; read-out: MIC
# [10] = tested on: Staphylococcus aureus; assay: Antibacterial activity against penicillin G susceptible Staphylococcus aureus; format: functional; conditions: Staphylococcus aureus; read-out: MIC
# [11] = species: Cavia porcellus; assay: In vitro relative anticholinergic potential in isolated guinea pig trachea; format: functional
# Outline: (§1)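 Guinea pig trachea in Krebs' solution at 37.5 °C, 95% O2/5% CO2, pH 7.4, 2 g resting tension. Cumulative carbachol log dose-response curve (3-fold steps) run before and 30 min after adding antagonist at 1 mM. […] Tukey test on log2 dose ratios.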
# [12] = tested on: Enterococcus faecium; assay: Antibacterial activity against Enterococcus faecium; format: functional; conditions: Enterococcus faecium; read-out: MIC
# [13] = tested on: Enterobacter cloacae; assay: Antibacterial activity against Enterobacter cloacae EB5; format: functional; conditions: Enterobacter cloacae; read-out: MIC
# [14] = tested on: Klebsiella pneumoniae; assay: microbe, parasite or virus in culture; format: functional; conditions: Klebsiella pneumoniae; read-out: MIC
# [15] = tested on: Serratia marcescens; assay: Antibacterial activity against Serratia marcescens SE3; format: functional; conditions: Serratia marcescens; read-out: MIC
# [16] = In vitro dose required for anticholinergic activity in isolated guinea pig trachea; format: functional
# [17] = Terminal half life in dogs at the dose of 60 mg/kg.; format: ADME, organism-based, Canis lupus familiaris; design: dose 60 mg/kg; conditions: dog, in vivo
# Outline: (§2)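 Overnight-fasted female mongrel dogs with a Foley bladder catheter; bolus into the cephalic vein. Plasma and urine collected before dosing and over 24 h after. Antibacterial activity measured by microbiological assay.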
# [18] = tested on: Escherichia coli; assay: In vivo efficacy against Escherichia coli infected mice treated at 1 hr and 5 hr post infection; format: functional; conditions: Escherichia coli; read-out: ED50
# [19] = tested on: Escherichia coli; assay: In vivo efficacy against Escherichia coli infections in mice; format: functional; conditions: Escherichia coli; read-out: MIC
# [20] = tested on: Staphylococcus aureus; assay: In vivo efficacy against Staphylococcus aureus infections in mice; format: functional; conditions: Staphylococcus aureus; read-out: MIC
# [21] = tested on: Staphylococcus aureus; assay: In vivo efficacy against Staphylococcus aureus infected mice treated at 1 hr and 5 hr post infection; format: functional; conditions: Staphylococcus aureus; read-out: ED50
# [22] = tested on: Pseudomonas aeruginosa; assay: In vivo efficacy against Pseudomonas aeruginosa infected mice treated at 1 hr and 5 hr post infection; format: functional; conditions: Pseudomonas aeruginosa; read-out: ED50
# [23] = tested on: Canis familiaris; assay: Percent of dose in dogs urine at the dose of 60 mg/kg.; format: functional, Canis lupus familiaris; outline: as §2
# [24] = tested on: Pseudomonas aeruginosa; assay: In vivo efficacy against Pseudomonas aeruginosa infections in mice; format: functional; conditions: Pseudomonas aeruginosa; read-out: MIC
# [25] = tested on: Enterobacter cloacae; assay: In vitro relative hydrolysis rate against Enterobacter Ia; format: functional
# Outline: (§3)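 Spectrophotometric hydrolysis at 265 nm, substrate exposed to partially purified cell-free β-lactamase preparations; rate expressed as percentage of the cephaloridine rate.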
# [26] = tested on: Pseudomonas aeruginosa; assay: In vitro relative hydrolysis rate against Pseudomonas Id; format: functional; outline: as §3
# [27] = tested on: Staphylococcus aureus; assay: In vitro relative hydrolysis rate against Staphylococcus aureus; format: functional; outline: as §3
# [28] = tested on: Klebsiella pneumoniae; assay: In vitro relative hydrolysis rate against Klebsiella IV; format: functional; outline: as §3
# [29] = tested on: Escherichia coli; assay: In vitro relative hydrolysis rate against Escherichia coli IIIa; format: functional; outline: as §3
# [30] = species: Cavia porcellus; assay: In vitro relative anticholinergic activity in isolated guinea pig trachea; format: functional; conditions: read-out: pA2 (converted); outline: as §1
compound,measurement,setting,value
CO/N=C(\C(=O)N[C@@H]1C(=O)N2C(C(=O)[O-])=C(C[n+]3csc(CCO)c3C)CS[C@H]12)c1csc(N)n1,MIC,[1],4 µg/mL
same,MIC,[2],0.06 µg/mL
same,MIC,[3],0.03 µg/mL
same,MIC,[4],0.03 µg/mL
same,MIC,[5],8 µg/mL
same,MIC,[6],0.03 µg/mL
same,MIC,[7],0.03 µg/mL
same,MIC,[8],16 µg/mL
same,MIC,[9],4 µg/mL
same,MIC,[10],2 µg/mL
same,RAP,[11],1
same,MIC,[12],16 µg/mL
same,MIC,[13],0.125 µg/mL
same,MIC,[14],4 µg/mL
same,MIC,[15],0.125 µg/mL
same,Dose ratio,[16],1.27
CO/N=C(\C(=O)N[C@@H]1C(=O)N2C(C(=O)[O-])=C(C[n+]3ccc4occc4c3)CS[C@H]12)c1csc(N)n1,MIC,[1],4 µg/mL
same,half-life,[17],1.33 h
same,ED50,[18],< 0.6 mg/kg
same,MIC,[2],0.015 µg/mL
same,MIC,[3],< 0.008 µg/mL
same,MIC,[19],0.015 µg/mL
same,MIC,[4],0.015 µg/mL
same,MIC,[5],1 µg/mL
same,MIC,[20],1 µg/mL
same,ED50,[21],< 0.6 mg/kg
same,MIC,[6],< 0.008 µg/mL
same,ED50,[22],18 mg/kg
same,Percent of dose recovered in urine,[23],94%
same,MIC,[7],0.03 µg/mL
same,MIC,[8],2 µg/mL
same,MIC,[24],4 µg/mL
same,MIC,[9],4 µg/mL
same,MIC,[10],0.5 µg/mL
same,MIC,[12],> 128 µg/mL
same,MIC,[13],0.06 µg/mL
same,MIC,[14],4 µg/mL
same,MIC,[15],0.03 µg/mL
CO/N=C(\C(=O)N[C@@H]1C(=O)N2C(C(=O)[O-])=C(C[n+]3cccc4occc43)CS[C@H]12)c1csc(N)n1,MIC,[1],4 µg/mL
same,half-life,[17],1.67 h
same,MIC,[2],0.06 µg/mL
same,MIC,[3],0.06 µg/mL
same,MIC,[4],0.06 µg/mL
same,MIC,[5],4 µg/mL
same,MIC,[6],0.06 µg/mL
same,Percent of dose recovered in urine,[23],78%
same,MIC,[7],0.06 µg/mL
same,MIC,[8],8 µg/mL
same,MIC,[9],4 µg/mL
same,MIC,[10],0.5 µg/mL
same,MIC,[12],32 µg/mL
same,MIC,[13],0.5 µg/mL
same,MIC,[14],8 µg/mL
same,MIC,[15],0.25 µg/mL
CO/N=C(\C(=O)N[C@@H]1C(=O)N2C(C(=O)[O-])=C(C[n+]3ccc4sc(C)cc4c3)CS[C@H]12)c1csc(N)n1,MIC,[1],4 µg/mL
same,half-life,[17],1.67 h
same,MIC,[2],0.015 µg/mL
same,MIC,[3],< 0.008 µg/mL
same,MIC,[4],< 0.008 µg/mL
same,MIC,[5],2 µg/mL
same,MIC,[6],< 0.008 µg/mL
same,Percent of dose recovered in urine,[23],64%
same,MIC,[7],0.015 µg/mL
same,MIC,[8],8 µg/mL
same,MIC,[9],4 µg/mL
same,MIC,[10],0.5 µg/mL
same,MIC,[12],> 128 µg/mL
same,MIC,[13],0.06 µg/mL
same,MIC,[14],1 µg/mL
same,MIC,[15],0.06 µg/mL
CO/N=C(\C(=O)N[C@@H]1C(=O)N2C(C(=O)[O-])=C(C[n+]3ccc4ccccc4c3)CS[C@H]12)c1csc(N)n1,Hydrolysis rate,[25],0.3
same,MIC,[1],8 µg/mL
same,ED50,[18],0.04 mg/kg
same,MIC,[2],0.015 µg/mL
same,MIC,[3],< 0.008 µg/mL
same,MIC,[19],0.015 µg/mL
same,MIC,[4],0.015 µg/mL
same,MIC,[5],2 µg/mL
same,MIC,[20],1 µg/mL
same,ED50,[21],0.4 mg/kg
same,MIC,[6],0.015 µg/mL
same,ED50,[22],9 mg/kg
same,MIC,[7],0.03 µg/mL
same,MIC,[8],4 µg/mL
same,MIC,[24],8 µg/mL
same,MIC,[9],1 µg/mL
same,MIC,[10],1 µg/mL
same,Hydrolysis rate,[26],0.1
same,Hydrolysis rate,[27],9.3
same,MIC,[12],128 µg/mL
same,MIC,[13],0.06 µg/mL
same,MIC,[14],2 µg/mL
same,Hydrolysis rate,[28],2.8
same,Hydrolysis rate,[29],0.2
same,MIC,[15],0.06 µg/mL
CO/N=C(\C(=O)N[C@@H]1C(=O)N2C(C(=O)[O-])=C(C[n+]3ccc4nc(C)sc4c3)CS[C@H]12)c1csc(N)n1,MIC,[1],16 µg/mL
same,MIC,[3],0.015 µg/mL
same,MIC,[5],8 µg/mL
same,MIC,[8],8 µg/mL
same,Kb,[30],955 µM
same,MIC,[9],4 µg/mL
same,MIC,[10],1 µg/mL
same,RAP,[11],5
same,MIC,[12],128 µg/mL
same,MIC,[14],1 µg/mL
same,MIC,[15],0.25 µg/mL
CO/N=C(\C(=O)N[C@@H]1C(=O)N2C(C(=O)[O-])=C(C[n+]3cccc4ccccc43)CS[C@H]12)c1csc(N)n1,Hydrolysis rate,[25],0.1
same,MIC,[1],4 µg/mL
same,ED50,[18],0.04 mg/kg
same,MIC,[2],0.03 µg/mL
same,MIC,[3],0.015 µg/mL
same,MIC,[19],0.03 µg/mL
same,MIC,[4],0.015 µg/mL
same,MIC,[5],2 µg/mL
same,MIC,[20],0.5 µg/mL
same,ED50,[21],0.4 mg/kg
same,MIC,[6],0.015 µg/mL
same,ED50,[22],9.5 mg/kg
same,MIC,[7],0.015 µg/mL
same,MIC,[8],4 µg/mL
same,MIC,[24],8 µg/mL
same,MIC,[9],1 µg/mL
same,MIC,[10],0.5 µg/mL
same,Hydrolysis rate,[26],0.1
same,Hydrolysis rate,[27],8.4
same,MIC,[12],128 µg/mL
same,MIC,[13],0.125 µg/mL
same,MIC,[14],2 µg/mL
same,Hydrolysis rate,[28],0.8
same,Hydrolysis rate,[29],0.2
same,MIC,[15],0.125 µg/mL
